Ecoli tolC = growth inhibitors of E. coli tolC mutant, primary screen, strain BW25113 ΔtolC::kan, 384-well; OD615; 2.2% of 65,000 active; growth inhibition, % at 10 µM (by protocol);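 active means growth inhibition at or above a cutoff equal to the mean over every tested compound plus 3 SD, cut at about 60% in these data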;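 further: growth measured after 20 h incubation at 37 °C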
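Signal: optical density read at 615 nm; Assay system: E. coli ΔtolC::kan strain BW25113; Times: 20 h incubation with compound, 37 °C; Dosing: 10 µM final, single dose.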
M1 antagonist = antagonists of rat M1 muscarinic receptor; B-score at 10 µM; CHO-M1 cells, Fluo-4 calcium, ACh EC80 antagonist mode; hits give low values; 3.4% of 64,000 active; Muscarinic acetylcholine receptor M1 (Rattus norvegicus), P08482;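 active means calcium fluorescence response, raw or row-and-column corrected B-score, differing from the plate sample mean either way at a set confidence level, mostly lower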
M1 agonist = M1 muscarinic receptor agonists, primary screen, CHO-M1 cells, Fluo-4 calcium, agonist mode | 3% of 64,000 active | B-score at 10 µM | Fluo-4 calcium fluorescence; hits give high values | Muscarinic acetylcholine receptor M1 | AID 626, 2007;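 active means fluorescence rise, raw or as B-score row- and column-corrected plate score, outside the 99.7% band of its plate's samples, either direction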
BAP1 block = inhibitors of BAP1 deubiquitinase, primary screen, biochemical, Ub-AMC fluorescence, kinetic. Ubiquitin carboxyl-terminal hydrolase BAP1 (Homo sapiens), Q92560. 0.48% of 72,000 active. recombinant BAP1, Ub-AMC hydrolysis fluorescence kinetic; hits give low values. calls only at 20 µM. AID 436, 2006;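 active means activity remaining at or below 50% of control, provided the compound also passes the data quality filters; inactive means the rest, including low values that fail the filters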;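 further: 100% = DMSO wells rate and 0% = substrate alone blank rate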
Hsp90 inh = tumor Hsp90 inhibitors, primary screen, cell lysate, fluorescence polarization, NCI-N417 lysate; Heat shock protein HSP 90-alpha (Homo sapiens), P07900; Cy3B-geldanamycin FP displacement; inhibition, % at 30 µM; 0.35% of 64,000 active; AID 429, 2006;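 active means inhibition above 50%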;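 further: 0% = tracer plus lysate wells and 100% = tracer alone without lysate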
E coli WT exp = growth inhibitors of wild-type E. coli, primary screen, strain BW25113, expanded library, OD600 | growth inhibition, % at 100 µM | AID 710, 2007 | OD600 absorbance | 0.15% of 98,000 active;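 active means growth inhibition above about 50% at one test dose, limit read from the data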;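 further: growth measured after 20 h incubation at 37 °C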
The depositor's hits bear a star. Compounds with a hit are over-represented: about 5.1% of the library has one in this group of screens.

What do the screens show for `COc1ccc(CC2C(=O)NC(=O)NC2=O)c(OC)c1`?
Ecoli tolC: -12; M1 antagonist: 0.083; M1 agonist: -0.13; BAP1 block: inactive; Hsp90 inh: 0; E coli WT exp: -5

Results for c1ccc2cc3ncccc3cc2c1 ?
BAP1 block: inactive

How did Cc1cccn2c(=O)c3c(nc12)N1CCC(Cc2ccccc2)CC1C1(C3)C(=O)N(C)C(=O)N(C)C1=O (stereo not given) do in these assays?
Ecoli tolC: 67*; M1 antagonist: 1.1; M1 agonist: -2.5; Hsp90 inh: -1; E coli WT exp: -2

Results for CCOc1ccc(C(=O)Nc2ccc(Cl)cc2C(=O)c2ccccc2)cc1 ?
BAP1 block: inactive

How did O=C(O)c1nc(Cl)ccc1Cl do in these assays?
BAP1 block: inactive

Results for O=C(Nc1ccc(Br)cc1C(=O)c1ccccc1Cl)c1ccc(N2C(=O)CCC2=O)cc1 ?
BAP1 block: inactive

What do the screens show for `Cc1ccccc1-n1c(O)c(C=Nc2ccc3c(c2)OCO3)c(=O)[nH]c1=O`?
Ecoli tolC: -7; M1 antagonist: 0.02; M1 agonist: 7.5*; BAP1 block: inactive; Hsp90 inh: 8; E coli WT exp: -2

How did COc1cccc(-n2c(Cc3ccccc3)nc3ccccc3c2=O)c1 do in these assays?
BAP1 block: inactive

What do the screens show for `O=C(C1CCN(c2nc3ccc(Br)cc3s2)CC1)N1CCC2(CC1)OCCO2`?
Ecoli tolC: 0; M1 antagonist: -5.5*; M1 agonist: 7.8*; BAP1 block: inactive; Hsp90 inh: 1; E coli WT exp: -3

How did CC(C)CCOC(=O)c1c(N)n(CC2CCCO2)c2nc3ccccc3nc12 (stereo not given) do in these assays?
Ecoli tolC: 60*; M1 antagonist: 0.068; M1 agonist: 3.1; Hsp90 inh: -8; E coli WT exp: -2

Results for NC(Cc1cc(O)c(O)cc1O)C(=O)O (stereo not given) ?
BAP1 block: active; Hsp90 inh: 94*

Results for CCCCCCCSc1cc(OC)c(CCNC)cc1OC ?
E coli WT exp: 76*

How did CC(C)OC(=O)c1c(N)n(CC2CCCO2)c2nc3ccccc3nc12 (stereo not given) do in these assays?
Ecoli tolC: 16; M1 antagonist: 0.036; M1 agonist: 0.28; Hsp90 inh: -7; E coli WT exp: 2

Results for CC(=Nc1ccc2c(c1)CCC2)c1c(O)n(C2CCCCC2)c(=O)[nH]c1=O ?
Ecoli tolC: -12; M1 antagonist: 1.3; M1 agonist: 0.38; Hsp90 inh: -10; E coli WT exp: -9

How did COC(=O)C1C2c3ccccc3OC1(C)N=c1s/c(=C/c3cnn(C)c3C)c(=O)n12 (stereo not given) do in these assays?
Ecoli tolC: 10; M1 antagonist: 0.13; M1 agonist: 0.27; BAP1 block: inactive; Hsp90 inh: -1; E coli WT exp: -2

What do the screens show for `C[C@H]1CCCC(=O)CCC/C=C/c2cc(O)cc(O)c2C(=O)O1`?
Ecoli tolC: 29; M1 antagonist: 0.0088; M1 agonist: -0.38; BAP1 block: inactive; Hsp90 inh: 87*; E coli WT exp: 9

Results for Cn1cc(C(=O)N2CCC3(CC2)OCCO3)c2c3ccccc3n(C)c2c1=O ?
Ecoli tolC: 11; M1 antagonist: 0.0014; M1 agonist: -0.089; Hsp90 inh: -1; E coli WT exp: -2

How did FC(F)(F)c1ccc2c(c1)nnn2C1CCN(Cc2nnnn2Cc2ccccc2)CC1 do in these assays?
Ecoli tolC: 63*; M1 antagonist: -0.37; M1 agonist: -0.68; BAP1 block: inactive; Hsp90 inh: -3; E coli WT exp: -26

How did CCOC(=O)C1=C(N)OC2=C(C(=O)CCC2)C12C(=O)Nc1ccccc12 (stereo not given) do in these assays?
Ecoli tolC: -2; M1 antagonist: 0.18; M1 agonist: 0.53; BAP1 block: inactive; Hsp90 inh: -2; E coli WT exp: -5

How did COc1cc2c(cc1OC)-c1c(OC)c(OC)cc3c1C(C2)N(C)CC3 (stereo not given) do in these assays?
Ecoli tolC: 18; M1 antagonist: -0.063; M1 agonist: -1.5; BAP1 block: inactive; Hsp90 inh: 91*; E coli WT exp: 10

Results for CCN(CC)CCNC(=O)c1c(O)c2ccccc2n(Cc2ccccc2)c1=O ?
E coli WT exp: 11

What do the screens show for `Cc1ccc(N)c(C(=O)c2cccc(Cl)c2)c1`?
BAP1 block: inactive

How did N=c1c2c(n(Cc3ccc(Cl)cc3Cl)c3c1CCC3)CCCC2 do in these assays?
Ecoli tolC: 100*; M1 antagonist: -1.5; M1 agonist: -0.36; BAP1 block: inactive; Hsp90 inh: 2; E coli WT exp: 21

What do the screens show for `CCCCCCn1c(N)c(C(=O)NCCN2CCOCC2)c2nc3ccccc3nc21`?
Ecoli tolC: 76*; M1 antagonist: 0.21; M1 agonist: 0.78; Hsp90 inh: -6; E coli WT exp: 3

What do the screens show for `CCOC(=O)C1C2c3ccccc3O[C@@]1(C)N=C1SCC(=O)N12` (stereo not given in full)?
Ecoli tolC: -13; M1 antagonist: 1.1*; M1 agonist: -0.17; BAP1 block: inactive; Hsp90 inh: 0; E coli WT exp: 3

Results for CC(C)[C@@]1(NC(=O)[C@@H]2C=C3c4cccc5[nH]cc(c45)C[C@H]3N(C)C2)O[C@@]2(O)[C@@H]3CCCN3C(=O)[C@H](Cc3ccccc3)N2C1=O ?
Ecoli tolC: 10; M1 antagonist: 0.73; M1 agonist: 60*; Hsp90 inh: -9

What do the screens show for `CN(N=O)c1ccc(O)c(O)c1`?
BAP1 block: inactive; Hsp90 inh: 93*

Results for CCCCn1c(=O)c(C(=O)Nc2nc3ccccc3[nH]2)c(O)c2ccccc21 ?
Ecoli tolC: -8; M1 antagonist: 0.25; M1 agonist: -0.85; BAP1 block: active; Hsp90 inh: 1

What do the screens show for `Cc1ccccc1C1=NCC(=O)N(CC(=O)NCc2ccco2)c2sc3c(c21)CCCC3`?
Ecoli tolC: 61*; BAP1 block: inactive; Hsp90 inh: -5; E coli WT exp: -1

What do the screens show for `CN1CC[C@@]2(C)c3cc(O)ccc3N(C)C12` (stereo not given in full)?
BAP1 block: inactive; Hsp90 inh: 91*

What do the screens show for `CCCCn1c(=O)c(C(=O)Nc2cnccn2)c(O)c2ccccc21`?
Ecoli tolC: 99*; M1 antagonist: 1.1; M1 agonist: -0.69; BAP1 block: inactive; Hsp90 inh: 0; E coli WT exp: -5

Compound activity from PubChem.
